ChEMBL document CHEMBL4373711, “Development of 3,5-Dinitrophenyl-Containing 1,2,4-Triazoles and Their Trifluoromethyl Analogues as Highly Efficient Antitubercular Agents Inhibiting Decaprenylphosphoryl-β-d-ribofuranose 2'-Oxidase” (J Med Chem, 2019)
Converted amounts (≈) assume the structure as drawn.

Tests used:
[1] = test system: Mycobacterium tuberculosis; assay: Antimycobacterial activity against multi-drug resistant Mycobacterium tuberculosis Praha 1 after 14 days; format: functional; settings: Praha 1, 336 h
Summary of the method: (§1)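 M. tuberculosis strains (H37Rv and clinical MDR/XDR isolates) tested by microdilution in Šula's semisynthetic medium. Compounds were dissolved in DMSO and tested at 32 to 0.03 µM in twofold steps. Inoculum was a 1.0 McFarland suspension diluted 10-3. Plates were incubated at 37 °C and read at 14 and 21 days.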

[2] = test system: Mycobacterium tuberculosis; assay: Antimycobacterial activity against multi-drug resistant Mycobacterium tuberculosis Praha 1 after 21 days; format: functional; settings: Praha 1, 504 h; summary of the method: as §1
[3] = test system: Mycobacterium tuberculosis; assay: Antimycobacterial activity against multi-drug resistant Mycobacterium tuberculosis Praha 4 after 14 days; settings: Praha 4, 336 h
[4] = test system: Mycobacterium tuberculosis; assay: Antimycobacterial activity against multi-drug resistant Mycobacterium tuberculosis Praha 4 after 21 days; format: functional; settings: Praha 4, 504 h; summary of the method: as §1
[5] = test system: Mycobacterium tuberculosis; assay: Antimycobacterial activity against multi-drug resistant Mycobacterium tuberculosis 9449/2007 after 21 days; format: functional; settings: 9449/2007, 504 h; summary of the method: as §1
[6] = test system: Mycobacterium tuberculosis; assay: Antimycobacterial activity against multi-drug resistant Mycobacterium tuberculosis 9449/2007 after 14 days; format: functional; settings: 9449/2007, 336 h; summary of the method: as §1
[7] = test system: Mycobacterium tuberculosis; assay: Antimycobacterial activity against multi-drug resistant Mycobacterium tuberculosis 234/2005 after 21 days; format: functional; settings: 234/2005, 504 h; summary of the method: as §1
[8] = test system: Mycobacterium tuberculosis; assay: Antimycobacterial activity against multi-drug resistant Mycobacterium tuberculosis 7357/1998 after 21 days; format: functional; settings: 7357/1998, 504 h; summary of the method: as §1
[9] = test system: Mycobacterium tuberculosis; assay: Antimycobacterial activity against multi-drug resistant Mycobacterium tuberculosis 7357/1998 after 14 days; format: functional; settings: 7357/1998, 336 h; summary of the method: as §1
[10] = test system: Mycobacterium tuberculosis; assay: Antimycobacterial activity against multi-drug resistant Mycobacterium tuberculosis 8666/2010 after 14 days; format: functional; settings: 8666/2010, 336 h; summary of the method: as §1
[11] = test system: Mycobacterium tuberculosis; assay: Antimycobacterial activity against multi-drug resistant Mycobacterium tuberculosis 8666/2010 after 21 days; format: functional; settings: 8666/2010, 504 h; summary of the method: as §1
[12] = test system: Mycobacterium tuberculosis; assay: microbe, parasite or virus in culture; settings: 234/2005, 336 h

What does the source list for `CCCCCCCCSc1nnc(-c2cc([N+](=O)[O-])cc([N+](=O)[O-])c2)n1Cc1ccccc1`?
MIC99 [1]: 0.125 µM (≈ 0.0587 µg/mL); MIC99 [2]: 0.25 µM (≈ 0.117 µg/mL); MIC99 [3]: 0.125 µM (≈ 0.0587 µg/mL); MIC99 [4]: 0.25 µM (≈ 0.117 µg/mL); MIC99 [5]: 0.125 µM (≈ 0.0587 µg/mL); MIC99 [6]: 0.25 µM (≈ 0.117 µg/mL); MIC99 [7]: 0.25 µM (≈ 0.117 µg/mL); MIC99 [8]: 0.125 µM (≈ 0.0587 µg/mL); MIC99 [9]: 0.25 µM (≈ 0.117 µg/mL); MIC99 [10]: 0.125 µM (≈ 0.0587 µg/mL); MIC99 [11]: 0.25 µM (≈ 0.117 µg/mL); MIC99 [12]: 0.125 µM (≈ 0.0587 µg/mL)

`O=[N+]([O-])c1cc(CSc2nnc(-c3ccc(Br)cc3)n2Cc2ccccc2)cc([N+](=O)[O-])c1` was tested. Which MIC99 [1] did it give?
The MIC99 was 2 µM (≈ 1.05 µg/mL).

And the MIC99 [2]?
Its MIC99 is 4 µM (≈ 2.11 µg/mL).

And the MIC99 [3]?
The MIC99 was 2 µM (≈ 1.05 µg/mL).

And the MIC99 [4]?
The MIC99 was 4 µM (≈ 2.11 µg/mL).

And the MIC99 [5]?
Its MIC99 is 2 µM (≈ 1.05 µg/mL).

And the MIC99 [6]?
Its MIC99 is 4 µM (≈ 2.11 µg/mL).

And the MIC99 [7]?
Its MIC99 is 4 µM (≈ 2.11 µg/mL).

And the MIC99 [8]?
Its MIC99 is 2 µM (≈ 1.05 µg/mL).

And the MIC99 [9]?
The MIC99 was 4 µM (≈ 2.11 µg/mL).

And the MIC99 [10]?
The MIC99 was 2 µM (≈ 1.05 µg/mL).

And the MIC99 [11]?
Its MIC99 is 4 µM (≈ 2.11 µg/mL).

What about the MIC99 [12] of the same compound?
The MIC99 was 4 µM (≈ 2.11 µg/mL).

How did the MIC99 [1] turn out when `COc1ccc(Cn2c(SCc3cc([N+](=O)[O-])cc([N+](=O)[O-])c3)nnc2-c2ccccc2)cc1` was run?
The MIC99 was 2 µM (≈ 0.955 µg/mL).

And the MIC99 [2]?
The MIC99 was 4 µM (≈ 1.91 µg/mL).

And the MIC99 [3]?
The MIC99 was 2 µM (≈ 0.955 µg/mL).

And the MIC99 [4]?
The MIC99 was 4 µM (≈ 1.91 µg/mL).

What about the MIC99 [5] of the same compound?
Its MIC99 is 2 µM (≈ 0.955 µg/mL).

What about the MIC99 [6] of the same compound?
Its MIC99 is 4 µM (≈ 1.91 µg/mL).

What about the MIC99 [7] of the same compound?
The MIC99 was 4 µM (≈ 1.91 µg/mL).

And the MIC99 [8]?
The MIC99 was 2 µM (≈ 0.955 µg/mL).

And the MIC99 [9]?
The MIC99 was 2 µM (≈ 0.955 µg/mL).

And the MIC99 [10]?
The MIC99 was 2 µM (≈ 0.955 µg/mL).

And the MIC99 [11]?
The MIC99 was 2 µM (≈ 0.955 µg/mL).

And the MIC99 [12]?
Its MIC99 is 2 µM (≈ 0.955 µg/mL).

What does the source list for `CCCSc1nnc(-c2cc([N+](=O)[O-])cc([N+](=O)[O-])c2)n1Cc1ccccc1`?
MIC99 [1]: 0.125 µM (≈ 0.0499 µg/mL); MIC99 [2]: 0.125 µM (≈ 0.0499 µg/mL); MIC99 [3]: 0.125 µM (≈ 0.0499 µg/mL); MIC99 [4]: 0.125 µM (≈ 0.0499 µg/mL); MIC99 [5]: 0.06 µM (≈ 0.024 µg/mL); MIC99 [6]: 0.125 µM (≈ 0.0499 µg/mL); MIC99 [7]: 0.125 µM (≈ 0.0499 µg/mL); MIC99 [8]: 0.06 µM (≈ 0.024 µg/mL); MIC99 [9]: 0.125 µM (≈ 0.0499 µg/mL); MIC99 [10]: 0.06 µM (≈ 0.024 µg/mL); MIC99 [11]: 0.125 µM (≈ 0.0499 µg/mL); MIC99 [12]: 0.06 µM (≈ 0.024 µg/mL)

Which MIC99 [1] does the source give for `O=[N+]([O-])c1cc(-c2nnc(SCc3ccc(Cl)c(Cl)c3)n2Cc2ccccc2)cc([N+](=O)[O-])c1` here?
The MIC99 was 0.25 µM (≈ 0.129 µg/mL).

What about the MIC99 [2] of the same compound?
The MIC99 was 0.25 µM (≈ 0.129 µg/mL).

What about the MIC99 [3] of the same compound?
The MIC99 was 0.125 µM (≈ 0.0645 µg/mL).

And the MIC99 [4]?
Its MIC99 is 0.125 µM (≈ 0.0645 µg/mL).

What about the MIC99 [5] of the same compound?
Its MIC99 is 0.25 µM (≈ 0.129 µg/mL).

And the MIC99 [6]?
Its MIC99 is 0.25 µM (≈ 0.129 µg/mL).

What about the MIC99 [7] of the same compound?
Its MIC99 is 0.25 µM (≈ 0.129 µg/mL).

What about the MIC99 [8] of the same compound?
The MIC99 was 0.25 µM (≈ 0.129 µg/mL).

What about the MIC99 [9] of the same compound?
Its MIC99 is 0.25 µM (≈ 0.129 µg/mL).

And the MIC99 [10]?
The MIC99 was 0.25 µM (≈ 0.129 µg/mL).

And the MIC99 [11]?
Its MIC99 is 0.25 µM (≈ 0.129 µg/mL).

And the MIC99 [12]?
The MIC99 was 0.25 µM (≈ 0.129 µg/mL).

`CN[C@@H]1[C@H](O[C@H]2[C@H](O[C@H]3[C@H](O)[C@@H](O)[C@H](N=C(N)N)[C@@H](O)[C@@H]3N=C(N)N)O[C@@H](C)[C@]2(O)C=O)O[C@@H](CO)[C@H](O)[C@H]1O` [STREPTOMYCIN] was tested. Which MIC99 [3] did it give?
The MIC99 was over 32 µM.

And the MIC99 [5]?
The MIC99 was over 32 µM.

And the MIC99 [8]?
The MIC99 was over 32 µM.

And the MIC99 [10]?
The MIC99 was over 32 µM.

Which results are given for `CCn1c(SCc2ccccc2)nnc1-c1cc([N+](=O)[O-])cc([N+](=O)[O-])c1`?
MIC99 [1]: 0.03 µM (≈ 0.0116 µg/mL); MIC99 [2]: 0.03 µM (≈ 0.0116 µg/mL); MIC99 [3]: 0.03 µM (≈ 0.0116 µg/mL); MIC99 [4]: 0.03 µM (≈ 0.0116 µg/mL); MIC99 [5]: 0.03 µM (≈ 0.0116 µg/mL); MIC99 [6]: 0.03 µM (≈ 0.0116 µg/mL); MIC99 [7]: 0.03 µM (≈ 0.0116 µg/mL); MIC99 [8]: 0.03 µM (≈ 0.0116 µg/mL); MIC99 [9]: 0.03 µM (≈ 0.0116 µg/mL); MIC99 [10]: 0.03 µM (≈ 0.0116 µg/mL); MIC99 [11]: 0.03 µM (≈ 0.0116 µg/mL); MIC99 [12]: 0.03 µM (≈ 0.0116 µg/mL)

Which MIC99 [1] does the source give for `Cn1c(SCc2ccc(Cl)c(Cl)c2)nnc1-c1cc([N+](=O)[O-])cc([N+](=O)[O-])c1` here?
The MIC99 was 0.06 µM (≈ 0.0264 µg/mL).

And the MIC99 [2]?
Its MIC99 is 0.06 µM (≈ 0.0264 µg/mL).

What about the MIC99 [3] of the same compound?
The MIC99 was 0.06 µM (≈ 0.0264 µg/mL).

And the MIC99 [4]?
Its MIC99 is 0.06 µM (≈ 0.0264 µg/mL).

What about the MIC99 [5] of the same compound?
Its MIC99 is 0.06 µM (≈ 0.0264 µg/mL).

And the MIC99 [6]?
Its MIC99 is 0.06 µM (≈ 0.0264 µg/mL).

What about the MIC99 [7] of the same compound?
The MIC99 was 0.06 µM (≈ 0.0264 µg/mL).

And the MIC99 [8]?
Its MIC99 is 0.06 µM (≈ 0.0264 µg/mL).

What about the MIC99 [9] of the same compound?
The MIC99 was 0.06 µM (≈ 0.0264 µg/mL).

And the MIC99 [10]?
The MIC99 was 0.06 µM (≈ 0.0264 µg/mL).

What about the MIC99 [11] of the same compound?
Its MIC99 is 0.06 µM (≈ 0.0264 µg/mL).

And the MIC99 [12]?
Its MIC99 is 0.06 µM (≈ 0.0264 µg/mL).

What does the source list for `O=[N+]([O-])c1cc(CSc2nnc(-c3ccccc3)n2Cc2ccccc2)cc([N+](=O)[O-])c1`?
MIC99 [1]: 2 µM (≈ 0.895 µg/mL); MIC99 [2]: 4 µM (≈ 1.79 µg/mL); MIC99 [3]: 2 µM (≈ 0.895 µg/mL); MIC99 [4]: 4 µM (≈ 1.79 µg/mL); MIC99 [5]: 4 µM (≈ 1.79 µg/mL); MIC99 [6]: 4 µM (≈ 1.79 µg/mL); MIC99 [7]: 4 µM (≈ 1.79 µg/mL); MIC99 [8]: 2 µM (≈ 0.895 µg/mL); MIC99 [9]: 4 µM (≈ 1.79 µg/mL); MIC99 [10]: 2 µM (≈ 0.895 µg/mL); MIC99 [11]: 4 µM (≈ 1.79 µg/mL); MIC99 [12]: 4 µM (≈ 1.79 µg/mL)

Which MIC99 [3] does the source give for `CC1COc2c(N3CCN(C)CC3)c(F)cc3c(=O)c(C(=O)O)cn1c23` (stereo not drawn) [OFLOXACIN] here?
Its MIC99 is over 16 µM.

What does the source list for `O=[N+]([O-])c1cc(CSc2nnc(C3CCCCC3)n2Cc2ccccc2)cc(C(F)(F)F)c1`?
MIC99 [1]: 16 µM (≈ 7.62 µg/mL); MIC99 [2]: 16 µM (≈ 7.62 µg/mL); MIC99 [3]: 16 µM (≈ 7.62 µg/mL); MIC99 [4]: 16 µM (≈ 7.62 µg/mL); MIC99 [5]: 16 µM (≈ 7.62 µg/mL); MIC99 [6]: 16 µM (≈ 7.62 µg/mL); MIC99 [7]: 16 µM (≈ 7.62 µg/mL); MIC99 [8]: 16 µM (≈ 7.62 µg/mL); MIC99 [9]: 16 µM (≈ 7.62 µg/mL); MIC99 [10]: 16 µM (≈ 7.62 µg/mL); MIC99 [11]: 16 µM (≈ 7.62 µg/mL); MIC99 [12]: 16 µM (≈ 7.62 µg/mL)
